In the library only some 27% were active in any assay of this set; here they are far more common.
CYP2C19 act = cytochrome P450 2C19 (human) activation. P33261. recombinant CYP2C19, luciferin-H EGE luminescence; stronger effect = higher value; 0 = fully inhibited enzyme, 1 = untreated enzyme. activation factor at 5 µM. 96,000 tested, under 10 active. AID 1025;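 active = activation factor of at least 2 at 5 µM in the primary screen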
Target sequence (P33261 whole entry, looked up): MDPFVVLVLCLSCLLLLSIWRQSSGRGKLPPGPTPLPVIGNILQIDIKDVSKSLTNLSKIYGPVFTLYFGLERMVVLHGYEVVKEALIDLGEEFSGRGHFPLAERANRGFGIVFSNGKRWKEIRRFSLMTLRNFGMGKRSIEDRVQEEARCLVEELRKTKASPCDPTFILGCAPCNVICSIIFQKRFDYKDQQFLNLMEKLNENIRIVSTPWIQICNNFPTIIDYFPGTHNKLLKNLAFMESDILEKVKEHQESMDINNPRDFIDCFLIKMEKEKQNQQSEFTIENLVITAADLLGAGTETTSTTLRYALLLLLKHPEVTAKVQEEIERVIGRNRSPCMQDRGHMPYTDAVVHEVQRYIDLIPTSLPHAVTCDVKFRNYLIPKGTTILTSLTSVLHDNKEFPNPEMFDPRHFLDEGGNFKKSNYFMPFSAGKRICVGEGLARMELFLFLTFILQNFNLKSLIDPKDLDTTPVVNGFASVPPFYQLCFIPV
HIV Rev-RRE inh = HIV Rev-RRE protein-RNA interaction inhibition; 97,000 tested, 0.79% active; inhibition, % at 8 µM; Rev peptide-RRE RNA binding, FRET; P05866;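 active = inhibition above the screen-wide mean plus 3 SD, cut at about 35% in these data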
Target sequence (P05866 whole entry, looked up): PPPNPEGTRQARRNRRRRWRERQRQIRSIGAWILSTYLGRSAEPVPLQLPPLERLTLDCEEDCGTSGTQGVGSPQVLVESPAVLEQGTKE
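Test system: Cy5-tagged RRE RNA duplex with fluorescein-tagged Rev peptide; Probe or stimulus: labelled Rev peptide; Schedule: 5 min preincubation and 15 min binding, 25 °C; Signal: FRET fluorescence readout; Evaluation: % inhibition from 671/540 nm acceptor-to-donor ratio, scaled between controls; Control set: DMSO and neomycin B.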
CYP2C19 inhib = human CYP2C19 inhibition | CYP2C19 Supersomes, luciferin-H EGE luminescence, 30 min | inhibition, % at 5 µM | P33261 | 96,000 tested, 21% active;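 active = CYP2C19 inhibition above a set limit at 5 µM in the primary screen, cut at about 50% in these data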
CYP2C9 inhib = human CYP2C9 inhibition; P11712; CYP2C9 Supersomes, luciferin-H conversion, luminescence; inhibition, % at 5 µM; 96,000 tested, 20% active; AID 777;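 active = blocking of liver enzyme CYP2C9 beyond about 50% at 5 µM, limit read from the data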
CYP2C9 act = activators of human CYP2C9; recombinant CYP2C9, luciferin-H conversion, luminescence; stronger effect = higher value; factor 1 = untreated enzyme, 0 = blocked; P11712; 96,000 tested, 1.4% active; AID 1024; activation factor at 5 µM;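 active = activation factor of 2 or more for CYP2C9 at a 5 µM dose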
Cav32 inh = inhibitors of human Cav3.2 T-type calcium channel. O95180. Cav3.2-expressing cells, Fluo-4 calcium fluorescence FDSS; stronger effect = lower value. B-score at 10 µM. 100,000 tested, 4% active;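 active = single-dose well whose peak fluorescence ratio is a statistical outlier from its plate by either plate-standardised score or position-corrected B-score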
Numbers stand for hits; - = inactive; . = not tested or not shown.

SMILES	CYP2C19 act	HIV Rev-RRE inh	CYP2C19 inhib	CYP2C9 inhib	CYP2C9 act	Cav32 inh
C[N+]12CCC(CC1)C(C(O)(c1ccccc1)c1cccs1)C2 (stereo not drawn)	-	-	-	-	-	-
CCC1(c2ccccc2)C(=O)N(COC)C(=O)N(COC)C1=O	-	-	79.4	-	-	-
Oc1cccc(/C=N/NP(=S)(c2ccccc2)c2ccccc2)c1	-	-	93.8	98.9	-	-
CC(C)[C@]12O[C@H]1[C@@H]1O[C@]13[C@]1(O[C@H]1C[C@H]1C4=C(CC[C@@]13C)C(=O)OC4)[C@@H]2O	.	.	.	.	.	-
O=C1C(=O)c2ccccc2-c2ccccc21	-	-	98.1	93.3	-	-
Clc1ccc(CO/N=C(\Cn2ccnc2)c2ccc(Cl)cc2Cl)c(Cl)c1	.	.	.	.	.	-
NC1=Nc2ccccc2Oc2ccccc21	-	-	-	-	-	.
COc1ccc(C(CC(=O)N2CCC3(CC2)OCCO3)NS(=O)(=O)c2ccc(OC)cc2)cc1 (stereo not drawn)	-	.	-	-	-	.
CCOP(=S)(OCC)SCC(=O)NC(C(=O)O)C(C)C (stereo not drawn)	-	-	-	91.7	-	-
COc1ccc(S(=O)(=O)NC(CC(=O)N2CCC3(CC2)OCCO3)c2ccco2)cc1 (stereo not drawn)	-	-	75.9	51.1	-	-
CCOC(=O)c1c(-n2c(C)cc(/C=C3\C(=O)NC(=O)N(C)C3=O)c2C)sc2c1CCCC2	-	-	-	70.9	-	-
Cc1ccc2nc(-c3ccncc3)cc(C(=O)N3CCC4(CC3)OCCO4)c2c1	-	-	-	50.8	-	-
CCOc1cc(C=C2C(=O)NC(=O)NC2=O)ccc1OS(=O)(=O)c1ccccc1	-	-	54.2	-	-	-
CCOC(=O)C(C)(CC)NC(=O)CSP(=S)(OCC)OCC (stereo not drawn)	-	-	97.6	91.4	-	-
c1ccc(CCn2nnnc2CN2CCC(n3nnc4ccccc43)CC2)cc1	-	.	68.8	68.5	-	-
O=P(O)(O)C#Cc1ccccc1	-	.	-	-	-	.
O=C(c1cc(-c2cccnc2)nc2ccc(Cl)cc12)N1CCC2(CC1)OCCO2	-	-	-	-	-	-
O=C1C(c2ccccc2)=C(N2CC2)c2ccccc21	-	-	-	-	-	-
CCCCN1C(=O)NC(=O)/C(=C/c2cnc(SC)nc2)C1=O	-	-	-	-	-	-
O=[P+](Cc1ccccc1)Cc1ccccc1	-	-	-	-	-	-
Cc1ccc(CS(=O)(=O)CCC(=O)N2CCC3(CC2)OCCO3)cc1	-	-	-	-	-	-
Cc1cccnc1-n1c(C)nc2ccccc2c1=O	-	-	-	-	-	-
O=c1c2ccccc2nc(-c2ccccc2)n1-n1cccc1	-	-	53.1	56.9	-	-
COC(=O)C1=C(c2ccccc2)C[C@@H]2CC[C@H]1N2C(=O)NCc1cccc2ccccc12	.	.	.	.	.	-
CCC(=NCc1ccc(F)cc1)c1c(O)n(C)c(=O)n(C)c1=O	-	-	84.3	66.6	-	-
SMILES	CYP2C19 act	HIV Rev-RRE inh	CYP2C19 inhib	CYP2C9 inhib	CYP2C9 act	Cav32 inh
C=CCN1C(=O)NC(=O)/C(=C/c2ccc(OC)c(CSc3ccccn3)c2)C1=O	-	-	52.1	-	-	-
CCOC(=O)C1SC2(C(F)F)CC1(O)c1c(c(OC)c3occc3c1OC)O2 (stereo not drawn)	-	-	100.0	96.9	-	-
Cn1c(O)c(C(=O)c2ccccc2F)c(=O)n(C)c1=O	-	-	-	-	-	-
Cn1c(=O)n(CC(=O)N2CCC3(CC2)OCCO3)c(=O)c2ccccc21	-	.	-	-	-	.
N#Cc1c(/N=C/c2c(O)n(Cc3ccco3)c(=O)[nH]c2=O)sc2c1CCCC2	-	39.7	-	-	-	-
CCC1CCCCN1P(=O)(c1ccc(C)o1)C(C)(C)C (stereo not drawn)	-	-	-	-	-	-
CCOC(=O)C1=C(N)Oc2ccccc2C12C(=O)N(CC(=O)OC)C(CC(=O)OC)=C2C(=O)OC (stereo not drawn)	-	-	-	-	-	-
COc1ccc(CCC(=O)N2CCC3(CC2)OCCO3)cc1	-	-	75.4	-	-	-
CCOC(=O)C1=C(C)OC(N)=C(C(=O)OCC)C12C(=O)Nc1ccc(Br)cc12 (stereo not drawn)	-	-	-	-	-	-3.81
CN(C)CCN=Cc1c(O)n(Cc2ccco2)c(=O)[nH]c1=O	-	-	-	-	-	-
Cc1cccc(C(=O)NC(Oc2ccccc2)C(Cl)(Cl)Cl)c1 (stereo not drawn)	-	-	-	-	-	-
COc1cccc(OCC(=O)N2CCN(C)CC2)c1	-	.	54.4	-	-	-
COP(=O)(OC)C(NC(=O)C(C)(C)C)=C(Cl)Cl	-	-	-	-	-	-
Clc1ccc(-c2nc3ccc(Cl)cn3c2CN2CCOCC2)cc1	-	-	76.8	63.6	-	-
Fc1ccc2c(c1)nnn2C1CCN(Cc2nnnn2CCc2ccccc2)CC1	-	-	78.4	94.8	-	-
CCC(C)(C)n1nnnc1C(c1cccs1)N1CC=C(c2ccc(F)cc2)CC1 (stereo not drawn)	-	-	56.3	79.3	-	-
CCOP(=O)(OCC)C(NC(=O)c1ccc(Cl)cc1)=C(Cl)Cl	-	-	63.9	-	-	-
CC(C)NS(=O)(=O)c1ccc(OCC(=O)N2CCN(Cc3ccc4c(c3)OCO4)CC2)c(Cl)c1	-	-	70.9	-	-	-
Cc1cc(S(=O)(=O)NC(C)C)ccc1OCC(=O)N1CCN(Cc2ccc3c(c2)OCO3)CC1	-	-	63.4	58.9	-	-
CCCCCCCC(=O)NC(Oc1ccccc1[N+](=O)[O-])C(Cl)(Cl)Cl (stereo not drawn)	-	-	-	-	-	-6.86
CC(C)(C)c1nc(NCc2ccc3c(c2)OCO3)c2nnn(Cc3ccccc3Cl)c2n1	.	-	.	.	.	-
CCC(C(=O)N1CCC2(CC1)OCCO2)c1ccccc1 (stereo not drawn)	.	-	.	.	.	-
O=c1c2ccccc2nc(-c2ccccc2)n1-c1ccncc1	-	-	-	-	-	-
COC(=O)C1=C(c2cccc(OC)c2OC)C[C@@H]2CC[C@H]1N2C(=O)N1CCC(C)CC1	.	.	.	.	.	-
CCn1c(=O)cc(SCC(=O)N2CCC3(CC2)OCCO3)c2ccccc21	-	-	-	-	2.2	-
O=P(Nc1ccccc1)(Nc1ccccc1)Oc1cccc(Cl)c1	-	-	-	50.6	-	-7.1
Cc1cc(S(=O)(=O)NCC(C)C)ccc1OCC(=O)N1CCN(Cc2ccccc2)CC1	-	-	50.2	65.8	-	-
Cc1cc(C)n(CCOC(=O)C2C(C=C(Cl)Cl)C2(C)C)n1 (stereo not drawn)	-	-	91.8	74.9	-	-6.62
